UCH37 inh – inhibitors of human deubiquitinating enzyme UCH37. AID 588478. inhibition, % (concentration not given with the values). purified proteasome/UCH37, Ub-AMC cleavage fluorescence. Q9Y5K5. hit rate 0.33% among 330,000;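 active = mean inhibition over replicate wells above about 20%, limit read from the data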
Target sequence (Q9Y5K5 whole entry, looked up): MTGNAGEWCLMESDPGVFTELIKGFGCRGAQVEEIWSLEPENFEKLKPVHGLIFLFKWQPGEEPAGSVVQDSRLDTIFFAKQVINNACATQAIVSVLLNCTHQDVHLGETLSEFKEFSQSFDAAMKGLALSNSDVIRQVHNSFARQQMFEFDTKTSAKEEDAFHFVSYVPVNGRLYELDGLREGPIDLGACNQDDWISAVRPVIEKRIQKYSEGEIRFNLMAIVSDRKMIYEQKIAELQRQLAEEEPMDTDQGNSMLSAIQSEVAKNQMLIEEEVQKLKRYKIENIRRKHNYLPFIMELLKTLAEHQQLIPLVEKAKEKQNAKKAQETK
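Test system – human UCH37 enzyme supplied as purified proteasome complex · Incubation – 30 min preincubation with enzyme, 25 min cleavage at room temperature · Detection – AMC fluorescence from Ub-AMC cleavage, excitation 355 nm, emission 460 nm · Benchmarks – no-proteasome wells (full inhibition) and compound-free wells (no inhibition)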
SENP8 block-1 – blocks the human protease SENP8; purified SENP8, Z-RLRGG-aminoluciferin cleavage, luminescence; inhibition, % at 10 µM; hit rate 1.2% among 330,000; in the data active = inhibition above about 50%
SENP7 block – blocks the human protease SENP7; AID 434973; recombinant SENP7, Z-RLRGG-aminoluciferin luminescence, 40 min; Q9BQF6; inhibition, % at 5 µM; hit rate 1.5% among 330,000;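 active = inhibition above about 50% at the single test dose, limit read from the data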
SENP8 block-2 – inhibitors of human SENP8 protease. Q96LD8. recombinant SENP8, Nedd8 substrate fluorescence. inhibition, % at 20 µM. hit rate 0.64% among 360,000. AID 602440; in the data active = inhibition mostly above about 40%, no sharp cut-off; inactive = mostly below about 27%
SENP1 FRET inh – inhibitors of human SENP1 SUMO protease catalytic domain. Q9P0U3. recombinant SENP1 catalytic domain, CyPet-SUMO1-YPet FRET cleavage. inhibition, % at 10 µM. hit rate 0.21% among 360,000;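 active = inhibition at least 30% at 10 µM, raw YFP signal under a set limit, fluorescence ratio 0.5 to 1.5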
Target sequence (Q9P0U3 419-644 limits assumed): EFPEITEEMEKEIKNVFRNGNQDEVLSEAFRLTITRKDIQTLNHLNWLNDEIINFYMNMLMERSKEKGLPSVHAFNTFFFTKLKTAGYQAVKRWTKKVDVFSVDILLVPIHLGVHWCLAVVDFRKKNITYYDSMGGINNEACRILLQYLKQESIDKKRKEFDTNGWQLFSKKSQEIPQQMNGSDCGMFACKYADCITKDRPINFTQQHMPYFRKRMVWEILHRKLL
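Test system: recombinant human SENP1 catalytic domain, His6-tagged / Medium: pH 8 Tris buffer with EDTA, NaCl, BME, BSA, NP40, catalase / Also added: SUMO1 FRET substrate flanked by Cypet and Ypet, 25 nM / Times: 50 min reaction at room temperature / Signal: FRET, CFP and YFP emission / Control set: no-enzyme low control and enzyme-plus-DMSO high control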
SENP6 inh – SENP6 protease inhibition | hit rate 1.8% among 330,000 | Recombinant SENP6 catalytic domain, aminoluciferin luminescence | inhibition, % at 10 µM;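 active = inhibition above about 50% at the single tested dose, limit read from the data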
SENP8 conf – human SENP8 inhibition, confirmed; shares compounds with SENP7 block; Recombinant SENP8, Z-RLRGG-aminoluciferin luminescence, 60 min; inhibition, % at 12.5 µM; hit rate 40% among 6,200; AID 488912;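 active = mean inhibition across replicates above about 50%, limit read from the data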
SENP6 confirm – confirmation of human SENP6 protease inhibitors. shares compounds with SENP7 block. recombinant SENP6, Z-RLRGG-aminoluciferin luminescence. inhibition, % at 12.5 µM. hit rate 58% among 6,200. AID 488915
SENP7 confirm – human SENP7 inhibition, confirmed; shares compounds with SENP7 block; recombinant SENP7, Z-RLRGG-aminoluciferin luminescence, 40 min; inhibition, % at 12.5 µM; hit rate 69% among 6,200
Casp3 select – inhibits human caspase-3 in SENP selectivity test; shares compounds with SENP7 block; purified caspase-3, Z-DEVD-aminoluciferin luminescence, 60 min; inhibition, % at 12.5 µM; hit rate 60% among 6,200; AID 488918;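 active = mean inhibition above about 50%, limit read from the data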
Luc interf – interferes with luciferase luminescence in SENP counter-screen | inhibition, % at 12.5 µM | shares compounds with SENP7 block | Pre-incubated SENP8/Z-RLRGG-aminoluciferin, luciferase luminescence interference | hit rate 39% among 6,200;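 active = mean inhibition above about 50% when retested at one dose, limit read from the data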
Numbers stand for hits; – = inactive; · = not tested or not shown. Hits are enriched below; roughly 2.6% of the tested compounds scored in any of these assays.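 Rule for the calls, unless noted: active = mean inhibition above about 50% in the one-dose retest (limit read from the data); inactive = the rest.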

SMILES	UCH37 inh	SENP8 block-1	SENP7 block	SENP8 block-2	SENP1 FRET inh	SENP6 inh	SENP8 conf	SENP6 confirm	SENP7 confirm	Casp3 select	Luc interf
O=C(O)c1cccc(OCc2ccccc2Cl)c1	–	79	75	–	–	94	86	86	97	82	89
Oc1ccc(Br)cc1C1Nc2ccccc2S1 (centres undefined)	–	–	79.4	–	–	–	–	–	–	–	–
O=C(/C=C/Nc1ccc(Br)cc1F)c1ccco1	–	96	98	–	–	95	–	93	100	86	–
CCN(CC)c1ccc(C=NNc2nn[nH]n2)cc1	–	·	·	·	·	·	·	·	·	·	·
Oc1ccc(-c2cn3cc(C(F)(F)F)ccc3n2)cc1	–	–	–	–	–	55	58	52	83	60	65
O=C(O)c1ccc(C=NNC(=O)c2cc(-c3cccs3)nc3ccccc23)cc1	–	·	·	·	·	·	·	·	·	·	·
CC1=NN(c2ccccc2)C(=O)/C1=C/c1c(O)n(-c2ccc(F)c(Cl)c2)[nH]c1=O	–	78	–	·	·	84	–	66	59	–	55
COc1ccc(COC(=O)NN=Cc2cccs2)cc1	–	·	·	·	·	·	·	·	·	·	·
Cc1[nH][nH]c(=O)c1N=Nc1ccc(F)cc1	–	–	–	–	–	–	·	·	·	·	·
Cc1cccnc1Nc1nc(-c2ccc(F)cc2)cs1	–	89	93	–	–	92	89	93	101	74	53
COc1ccc2occ(C(=O)c3cccs3)c2c1	–	–	52	–	–	69	56	58	84	52	62
Cc1c(C(=O)Nc2ccccn2)oc2ccccc12	–	57	76	–	–	64	–	55	79	56	56
CC1CCCN(c2ccc([N+](=O)[O-])s2)C1 (centres undefined)	–	·	·	–	–	·	·	·	·	·	·
CC(Cn1nc([N+](=O)[O-])cc1C)=NNC(=O)COc1ccccc1[N+](=O)[O-]	–	·	·	·	·	·	·	·	·	·	·
COc1ccc(C=NNC(=S)N[C@H]2CC3CCC2C3)cc1 (some centres undefined)	–	·	·	·	·	·	·	·	·	·	·
C[C@H]1CN(C2CCCCC2)C(=O)[C@@H]1CC(=O)NCc1ccccc1	–	–	–	–	–	–	·	·	·	·	·
Cc1ccccc1N=Nc1c(C)[nH]n(C(N)=S)c1=O	–	60.2	–	–	–	82.3	–	–	–	–	–
CC(=O)c1cccc(NC(=O)c2ccc(C)c(S(=O)(=O)N3CCOCC3)c2)c1	–	–	–	–	–	–	·	·	·	·	·
CC1=NN(c2ccccc2)C(=O)/C1=C\c1cn(CCC#N)nc1-c1ccc(Cl)cc1	–	–	–	–	–	–	·	·	·	·	·
COc1cc(C=NNC(=O)C(=O)NCc2ccco2)ccc1O	–	·	·	·	·	·	·	·	·	·	·
CCN(CC)Cc1c(C(=O)NN=Cc2ccc(C)o2)nnn1-c1nonc1N	–	·	·	·	·	·	·	·	·	·	·
CN(C)CCCN(C(=O)COc1ccccc1)c1nc2c(F)cccc2s1	–	–	61	–	–	–	–	–	–	–	–
Cc1ccc(C=C2C(=O)c3ccccc3C2=O)s1	–	81	92	–	–	70	68	94	99	88	–
O=C(Nc1ncc([N+](=O)[O-])s1)c1cccs1	–	96	99	–	–	97	96	98	103	98	98
O=C(NN=Cc1ccsc1)C1CC1	–	·	·	·	·	·	·	·	·	·	·
SMILES	UCH37 inh	SENP8 block-1	SENP7 block	SENP8 block-2	SENP1 FRET inh	SENP6 inh	SENP8 conf	SENP6 confirm	SENP7 confirm	Casp3 select	Luc interf
COc1ccc(N2C(=O)/C(=C/c3ccc([N+](=O)[O-])cc3)C=C2c2ccccc2)cc1	–	–	60.5	–	–	–	–	–	–	–	–
Cn1c(C(=O)Nc2ccc3c(c2)OCO3)cc2sccc21	–	–	63.3	–	–	70.8	59.0	60.6	87.5	–	–
COc1cc(/C=C2\C(=O)N(c3ccc(NC(C)=O)cc3)N=C2c2ccccc2)ccc1O	–	–	–	–	–	–	·	·	·	·	·
COc1cc(/C=C/c2noc(-c3ccccc3O)n2)cc(OC)c1OC	–	–	–	–	–	–	·	·	·	·	·
C=CCNC(=O)C1CC(=O)N(c2ccc(OCc3ccc(F)cc3)cc2)C1 (centres undefined)	–	79.4	91.0	–	–	92.1	64.7	86.4	96.1	88.1	–
O=C(Nc1cccc(Cl)c1)Nc1ccccc1C(=O)O	·	97	100	–	–	99	98	101	104	99	100
C=CCN1C(=O)C(C)SC1=NS(=O)(=O)c1ccc(Cl)cc1 (centres undefined)	–	·	·	·	·	·	·	·	·	·	·
CCCS(=O)(=O)c1cnc(C2COc3ccccc3O2)nc1N (centres undefined)	–	87	94	–	–	93	82	92	100	96	–
Cc1ccc2c(c1)nnn2C1CCN(CC(=O)N2CCN(c3ccc(F)cc3)CC2)CC1	–	–	64	–	–	–	–	–	–	–	–
CCCC#Cc1ccc2c(c1)COc1c3ccccc3nn1-2	–	89	73	–	–	92	53	70	90	86	–
Cc1cccc(-c2nnc(-c3ccccc3)o2)c1	–	74	86	–	–	88	–	86	98	82	66
COCCCN=Cc1c(C)[nH]n(-c2ccc(Br)c(C)c2)c1=O	–	–	–	–	–	53	–	–	–	–	–
O=C1/C(=C/c2cccs2)Cc2ccccc21	–	84.2	92.3	–	–	91.0	82.6	90.9	98.6	86.7	70.4
CN(CC(=O)Nc1cccc(F)c1)CC(=O)Nc1ccccc1[N+](=O)[O-]	–	–	–	–	–	–	·	·	·	·	·
COc1ccc(C=NNc2ncnc3sc(C)c(C)c23)cc1	–	·	·	·	·	·	·	·	·	·	·
O=C(CNc1cccc2ccccc12)N/N=C/c1ccccn1	·	71	–	–	–	83	–	–	–	–	–
CCCCc1nc2cc(C(=O)NC3CCOC(C)(C)C3)ccc2o1 (centres undefined)	–	–	79.6	–	–	–	–	–	–	–	–
O=c1[nH]c(-c2ccccc2)cnc1-c1ccccc1	–	–	74	–	–	52	–	–	–	–	–
CCCC=NNC(=O)C1COc2ccccc2O1 (centres undefined)	–	·	·	·	·	·	·	·	·	·	·
CN(C)/C=C(\C=O)c1onc(-c2ccccc2Cl)c1C#N	–	–	–	–	–	–	·	·	·	·	·
COC(=O)c1ccc(NC(=O)c2cc3sccc3n2C)cc1	–	·	·	–	–	·	·	·	·	·	·
